Results reported in PMC12480717 (Scientific Reports, 2025).

Columns and labels:
Assay in all cases: MIC
Format in all cases: cell-based
Conditions in all cases: broth microdilution, 37 °C, 24 h
A. baumannii ATCC 19606 = system: A. baumannii ATCC 19606
Summary of the method: (§1)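 Strains were kept in TSB with 25% glycerol at −70 °C and grown aerobically on nutrient agar at 37 °C for 24 h. For MIC, test compound was diluted twofold (1–256 µg/mL) and ~10^6 cells/mL were added, followed by 37 °C for 24 h. MIC was read visually as 99% growth inhibition, with gentamycin as control. For MBC, non-turbid wells were plated on Mueller–Hinton agar for 24 h at 37 °C; MBC was the lowest concentration giving no colonies.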

P. aeruginosa ATCC 27853 = system: P. aeruginosa ATCC 27853
Summary of the method: as §1

S. aureus ATCC 29213 = system: S. aureus ATCC 29213
Summary of the method: as §1

Gentamycin
MIC (A. baumannii ATCC 19606): 4 µg/mL
MIC (P. aeruginosa ATCC 27853): 2 µg/mL
MIC (S. aureus ATCC 29213): 1 µg/mL
